Activity calls are given as the source filed them. No cut-off for these calls is given here.

Data on 29 compounds can be found in ChEMBL document CHEMBL1938243, “Identification of novel, exosite-binding matrix metalloproteinase-13 inhibitor scaffolds” (Bioorg Med Chem Lett, 2011).

Experiment [1] has as its target T1, Collagenase 3 (Homo sapiens, UniProt P45452). The experiment in a line: Inhibition of human full length recombinant MMP13 using triple-helical fTHP-15 as substrate at 40 uM after 4 hrs by FRET assay. In short, it runs like this: (§1)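 Inhibitors tested at 40 μM in a FRET assay with the triple-helical peptide substrate fTHP-15 (exosite-engaging), read as percent inhibition of enzyme activity. Enzyme levels: MMP-1 4 nM; MMP-2, MMP-9 and MMP-14 10 nM each; MMP-8 2 nM; MMP-13 2.3 nM.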

Experiment [2] has as its target T1, Collagenase 3. The experiment in a line: Inhibition of human full length recombinant MMP13 assessed as residual activity using Knight SSP as substrate at 100 uM after 1.5 to 4 hrs by spectrofluorometric analysis relative to control.
In experiment [3] the target is T2, Neutrophil collagenase (Homo sapiens, UniProt P22894). The experiment in a line: Inhibition of MMP8 expressed in CHO-K1 cells using triple-helical fTHP-15 as substrate at 40 uM after 4 hrs by FRET assay. In short, it runs like this:
as §1
Target sequence in this assay (P22894 101-467 limits assumed): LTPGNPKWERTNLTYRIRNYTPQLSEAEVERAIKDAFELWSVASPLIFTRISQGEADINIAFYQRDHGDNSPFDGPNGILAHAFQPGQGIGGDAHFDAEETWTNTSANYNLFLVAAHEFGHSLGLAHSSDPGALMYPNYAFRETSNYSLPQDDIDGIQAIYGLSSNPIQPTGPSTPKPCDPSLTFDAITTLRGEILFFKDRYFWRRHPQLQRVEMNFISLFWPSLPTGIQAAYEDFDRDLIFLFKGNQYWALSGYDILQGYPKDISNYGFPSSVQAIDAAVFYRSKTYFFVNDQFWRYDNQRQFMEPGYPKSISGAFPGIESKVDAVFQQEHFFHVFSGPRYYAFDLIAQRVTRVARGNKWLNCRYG

Experiment [4] has as its target 72 kDa type IV collagenase (Homo sapiens) (UniProt P08253). Kind of experiment: Inhibition of human MMP2 assessed as residual activity using Knight SSP as substrate at 100 uM after 1.5 to 4 hrs by spectrofluorometric analysis relative to control.
Experiment [5] has as its target Matrix metalloproteinase-9 (Homo sapiens) (UniProt P14780). The experiment in a line: Inhibition of recombinant MMP9 using triple-helical fTHP-15 as substrate at 40 uM after 4 hrs by FRET assay. In short, it runs like this:
as §1

For experiment [6], the target named is T3, Matrix metalloproteinase-20 (Homo sapiens) (UniProt O60882).
T3 sequence (whole entry): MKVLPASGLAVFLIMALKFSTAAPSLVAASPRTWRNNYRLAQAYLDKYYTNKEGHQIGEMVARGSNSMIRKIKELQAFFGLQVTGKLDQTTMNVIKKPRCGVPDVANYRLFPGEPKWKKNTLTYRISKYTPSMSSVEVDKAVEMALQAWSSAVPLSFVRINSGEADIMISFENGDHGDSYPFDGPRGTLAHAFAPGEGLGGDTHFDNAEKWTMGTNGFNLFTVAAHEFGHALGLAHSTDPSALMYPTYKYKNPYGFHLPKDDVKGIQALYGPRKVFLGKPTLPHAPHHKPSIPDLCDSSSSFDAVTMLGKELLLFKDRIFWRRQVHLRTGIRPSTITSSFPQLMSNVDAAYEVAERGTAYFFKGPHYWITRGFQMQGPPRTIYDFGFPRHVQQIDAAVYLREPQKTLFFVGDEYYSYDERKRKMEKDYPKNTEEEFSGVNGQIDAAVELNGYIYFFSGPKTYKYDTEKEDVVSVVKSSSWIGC
Kind of experiment: Inhibition of MMP20 assessed as residual activity using Knight SSP as substrate at 100 uM after 1.5 to 4 hrs by spectrofluorometric analysis relative to control.

The target of experiment [7] is 72 kDa type IV collagenase (Homo sapiens) (UniProt P08253). The experiment in a line: Inhibition of human MMP2 using triple-helical fTHP-15 as substrate at 40 uM after 4 hrs by FRET assay. The method, boiled down:
as §1

Experiment [8] has as its target Macrophage metalloelastase (Homo sapiens) (UniProt P39900). The experiment in a line: Inhibition of MMP12 assessed as residual activity using Knight SSP as substrate at 100 uM after 1.5 to 4 hrs by spectrofluorometric analysis relative to control.
Experiment [9] has as its target T4, Interstitial collagenase (Homo sapiens) (UniProt P03956).
T4 sequence (whole entry): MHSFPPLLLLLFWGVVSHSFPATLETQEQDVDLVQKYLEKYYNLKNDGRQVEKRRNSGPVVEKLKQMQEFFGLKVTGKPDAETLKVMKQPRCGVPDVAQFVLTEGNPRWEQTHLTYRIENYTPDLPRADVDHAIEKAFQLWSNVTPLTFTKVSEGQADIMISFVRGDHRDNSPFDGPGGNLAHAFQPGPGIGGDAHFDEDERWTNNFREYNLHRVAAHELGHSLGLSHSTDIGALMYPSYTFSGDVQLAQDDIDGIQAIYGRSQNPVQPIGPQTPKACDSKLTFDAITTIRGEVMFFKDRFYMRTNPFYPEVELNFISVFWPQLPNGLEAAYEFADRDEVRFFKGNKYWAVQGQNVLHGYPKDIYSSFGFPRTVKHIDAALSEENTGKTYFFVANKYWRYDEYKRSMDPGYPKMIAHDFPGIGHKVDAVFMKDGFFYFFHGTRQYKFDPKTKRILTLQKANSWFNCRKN
The experiment in a line: Inhibition of MMP1 expressed in Escherichia coli using triple-helical fTHP-15 as substrate at 40 uM after 4 hrs by FRET assay. The method, boiled down: as §1

The target in experiment [10] is T2, Neutrophil collagenase. The experiment in a line: Inhibition of MMP8 expressed in CHO-K1 cells assessed as residual activity using Knight SSP as substrate at 100 uM after 1.5 to 4 hrs by spectrofluorometric analysis relative to control. It counts as cell-based.
Target sequence in this assay (P22894 101-467 limits assumed): as the sequence (P22894 101-467 limits assumed) above
Experiment [11] has as its target T4, Interstitial collagenase (Homo sapiens). Kind of experiment: Inhibition of MMP1 expressed in Escherichia coli assessed as residual activity using Knight SSP as substrate at 100 uM after 1.5 to 4 hrs by spectrofluorometric analysis relative to control.
The target in experiment [12] is Matrix metalloproteinase-14 (Homo sapiens) (UniProt P50281). Kind of experiment: Inhibition of MMP14 using triple-helical fTHP-15 as substrate at 40 uM after 4 hrs by FRET assay. The method, boiled down: as §1
In experiment [13] the target is Disintegrin and metalloproteinase domain-containing protein 17 (Homo sapiens) (UniProt P78536). The experiment in a line: Inhibition of TACE at 40 uM.
Chain of Disintegrin and metalloproteinase domain-containing protein 17 (Homo sapiens) (P78536 whole entry, the tested form may be a part): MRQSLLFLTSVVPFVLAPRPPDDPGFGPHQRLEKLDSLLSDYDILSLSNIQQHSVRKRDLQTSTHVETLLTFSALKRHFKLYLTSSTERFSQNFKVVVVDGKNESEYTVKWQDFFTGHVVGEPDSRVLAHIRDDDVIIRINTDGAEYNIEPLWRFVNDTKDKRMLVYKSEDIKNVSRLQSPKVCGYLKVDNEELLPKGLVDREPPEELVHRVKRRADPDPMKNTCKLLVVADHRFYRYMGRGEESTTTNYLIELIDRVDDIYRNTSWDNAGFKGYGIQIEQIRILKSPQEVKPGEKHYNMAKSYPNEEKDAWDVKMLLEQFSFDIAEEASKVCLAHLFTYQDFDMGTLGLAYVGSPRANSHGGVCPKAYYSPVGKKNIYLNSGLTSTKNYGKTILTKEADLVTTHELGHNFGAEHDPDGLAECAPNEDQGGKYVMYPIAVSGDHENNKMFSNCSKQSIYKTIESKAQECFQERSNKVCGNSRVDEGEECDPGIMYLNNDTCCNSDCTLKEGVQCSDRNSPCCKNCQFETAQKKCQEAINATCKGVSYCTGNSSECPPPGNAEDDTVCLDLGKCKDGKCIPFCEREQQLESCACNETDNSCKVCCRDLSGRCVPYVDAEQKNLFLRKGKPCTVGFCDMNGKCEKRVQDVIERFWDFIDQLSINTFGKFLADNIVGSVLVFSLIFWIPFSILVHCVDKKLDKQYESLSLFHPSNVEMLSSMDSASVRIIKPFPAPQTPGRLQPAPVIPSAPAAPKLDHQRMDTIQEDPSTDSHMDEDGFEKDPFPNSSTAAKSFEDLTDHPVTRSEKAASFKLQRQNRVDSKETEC
The target in experiment [14] is Matrix metalloproteinase-14 (Homo sapiens) (UniProt P50281). The experiment in a line: Inhibition of MMP14 assessed as residual activity using Knight SSP as substrate at 100 uM after 1.5 to 4 hrs by spectrofluorometric analysis relative to control.
Experiment [15] concerns the target Stromelysin-1 (Homo sapiens) (UniProt P08254). The experiment in a line: Inhibition of MMP3 expressed in Escherichia coli assessed as residual activity using Knight SSP as substrate at 100 uM after 1.5 to 4 hrs by spectrofluorometric analysis relative to control.
The target of experiment [16] is T1, Collagenase 3. Kind of experiment: Noncompetitive inhibition of human full length recombinant MMP13 using triple-helical fTHP-15 as substrate by Lineweaver-Burk plot analysis. The method, boiled down:
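Single-inhibitor kinetic assay of MMP-13 hydrolysis of the FRET triple-helical peptide fTHP-15, which engages protease exosites. Run to obtain the inhibition constant (Ki) and the inhibition modality, following previously described methods.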

Experiment [17] deals with T2, Neutrophil collagenase. Kind of experiment: Inhibition of MMP8 expressed in CHO-K1 cells using triple-helical fTHP-15 as substrate after 4 hrs by FRET assay. It counts as cell-based.
Target sequence in this assay (P22894 whole entry): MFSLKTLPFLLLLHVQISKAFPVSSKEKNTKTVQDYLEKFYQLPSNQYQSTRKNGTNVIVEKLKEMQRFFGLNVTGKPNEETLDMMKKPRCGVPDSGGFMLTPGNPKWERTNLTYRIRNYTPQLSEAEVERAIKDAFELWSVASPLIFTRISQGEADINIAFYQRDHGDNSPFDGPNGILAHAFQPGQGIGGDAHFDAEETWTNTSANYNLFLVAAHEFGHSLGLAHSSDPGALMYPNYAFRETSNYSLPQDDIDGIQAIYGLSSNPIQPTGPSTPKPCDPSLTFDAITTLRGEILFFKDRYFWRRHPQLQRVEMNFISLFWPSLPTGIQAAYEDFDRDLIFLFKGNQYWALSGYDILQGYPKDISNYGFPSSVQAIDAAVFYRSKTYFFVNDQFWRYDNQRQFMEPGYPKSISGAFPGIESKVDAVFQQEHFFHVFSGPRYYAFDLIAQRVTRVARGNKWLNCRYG
The target of a further experiment is T5, Interstitial collagenase (Homo sapiens, UniProt P03956).
T5 sequence (P03956 whole entry): T4 sequence (whole entry)
Kind of experiment: Inhibition of MMP1 expressed in Escherichia coli using triple-helical fTHP-15 as substrate after 4 hrs by FRET assay.

Chain of 72 kDa type IV collagenase (Homo sapiens) (P08253 110-660 limits assumed): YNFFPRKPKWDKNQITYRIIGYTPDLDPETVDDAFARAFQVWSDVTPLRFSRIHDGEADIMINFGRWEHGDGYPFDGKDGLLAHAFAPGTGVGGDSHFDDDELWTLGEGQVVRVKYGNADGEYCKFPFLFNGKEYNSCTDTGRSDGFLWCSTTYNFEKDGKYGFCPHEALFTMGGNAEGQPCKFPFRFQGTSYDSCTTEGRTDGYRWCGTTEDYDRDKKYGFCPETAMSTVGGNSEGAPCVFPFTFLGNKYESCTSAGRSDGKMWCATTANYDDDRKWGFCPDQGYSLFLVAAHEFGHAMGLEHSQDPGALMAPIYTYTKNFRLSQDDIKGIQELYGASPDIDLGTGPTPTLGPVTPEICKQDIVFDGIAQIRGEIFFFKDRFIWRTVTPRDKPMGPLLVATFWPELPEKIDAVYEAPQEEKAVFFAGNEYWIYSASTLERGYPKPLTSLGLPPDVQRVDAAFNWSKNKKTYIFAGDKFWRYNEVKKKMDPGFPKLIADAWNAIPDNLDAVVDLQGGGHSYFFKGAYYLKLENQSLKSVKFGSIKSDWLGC
Chain of Macrophage metalloelastase (Homo sapiens) (P39900 106-470 limits assumed): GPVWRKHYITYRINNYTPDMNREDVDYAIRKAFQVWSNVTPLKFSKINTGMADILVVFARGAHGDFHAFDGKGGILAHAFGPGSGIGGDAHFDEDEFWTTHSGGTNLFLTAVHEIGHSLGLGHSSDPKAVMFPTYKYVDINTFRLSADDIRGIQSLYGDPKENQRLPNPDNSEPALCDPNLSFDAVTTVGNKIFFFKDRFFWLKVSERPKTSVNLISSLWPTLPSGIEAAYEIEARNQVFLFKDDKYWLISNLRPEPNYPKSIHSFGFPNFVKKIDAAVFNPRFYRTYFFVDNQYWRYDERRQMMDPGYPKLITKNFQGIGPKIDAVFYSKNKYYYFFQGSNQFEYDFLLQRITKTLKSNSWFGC
Chain of Matrix metalloproteinase-9 (Homo sapiens) (P14780 whole entry): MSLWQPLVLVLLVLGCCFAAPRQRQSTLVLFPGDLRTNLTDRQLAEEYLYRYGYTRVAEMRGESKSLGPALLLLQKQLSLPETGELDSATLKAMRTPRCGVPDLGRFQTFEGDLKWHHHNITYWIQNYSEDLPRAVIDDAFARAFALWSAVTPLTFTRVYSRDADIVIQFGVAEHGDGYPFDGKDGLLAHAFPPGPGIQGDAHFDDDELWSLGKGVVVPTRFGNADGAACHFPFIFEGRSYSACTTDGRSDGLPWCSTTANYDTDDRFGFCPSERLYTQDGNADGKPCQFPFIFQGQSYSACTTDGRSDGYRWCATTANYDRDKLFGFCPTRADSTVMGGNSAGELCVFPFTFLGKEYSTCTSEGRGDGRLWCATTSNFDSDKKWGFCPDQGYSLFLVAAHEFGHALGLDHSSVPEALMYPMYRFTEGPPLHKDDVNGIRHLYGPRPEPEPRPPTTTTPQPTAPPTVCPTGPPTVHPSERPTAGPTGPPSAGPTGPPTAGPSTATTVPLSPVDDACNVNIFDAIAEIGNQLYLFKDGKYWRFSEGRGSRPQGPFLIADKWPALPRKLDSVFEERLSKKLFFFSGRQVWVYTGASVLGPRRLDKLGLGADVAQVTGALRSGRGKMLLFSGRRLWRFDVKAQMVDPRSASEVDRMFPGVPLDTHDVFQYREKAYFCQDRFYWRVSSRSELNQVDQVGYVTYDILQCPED
Chain of Stromelysin-1 (Homo sapiens) (P08254 100-477 limits assumed): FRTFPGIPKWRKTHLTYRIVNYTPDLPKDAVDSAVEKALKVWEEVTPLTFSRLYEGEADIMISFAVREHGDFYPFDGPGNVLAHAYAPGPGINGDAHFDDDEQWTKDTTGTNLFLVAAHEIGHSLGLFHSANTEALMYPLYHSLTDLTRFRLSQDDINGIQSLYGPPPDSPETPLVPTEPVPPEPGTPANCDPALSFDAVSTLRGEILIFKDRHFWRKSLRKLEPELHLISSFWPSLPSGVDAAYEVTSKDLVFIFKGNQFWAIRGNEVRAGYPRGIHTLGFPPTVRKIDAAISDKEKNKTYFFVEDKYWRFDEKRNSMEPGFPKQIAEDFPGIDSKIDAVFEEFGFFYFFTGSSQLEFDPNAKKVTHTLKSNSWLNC

Usually inhibition stands for the change of the read-out against control, counted positive when it falls. As for `Cc1cc(=O)[nH]c(SCc2ccc(Cl)cc2)n1`, the inhibition at Collagenase 3 [1] worked out at 32.9%.

As to `O=C(O)c1ccc(CSc2nc3c(c(=O)[nH]2)CCC3)cc1`, the inhibition on Collagenase 3 [1] stood at 2.2%.

Turning to `C#CCSc1nc2c(c(=O)[nH]1)CCC2`, the inhibition at Collagenase 3 [1] came to 10.3%.

For `CCCCSc1nc(O)c2c(n1)CCC2`, the inhibition at Collagenase 3 [1] stood at 17.1%.

Consider `Cc1cccc(CSc2nc(O)c3c(n2)CCCC3)c1`, for which the inhibition result at Collagenase 3 [1] is “inactive”.

Regarding `O=c1[nH]c(SCc2ccc(OC(F)(F)F)cc2)nc2c1CCC2`, the inhibition at Collagenase 3 [1] worked out at 34.4%.

For the compound `Cc1ccc(CSc2nc(O)c3c(n2)CCC3)cc1`, the inhibition was 67% on Collagenase 3 [1]; 0% on Neutrophil collagenase [3]; 7% in [5]; 19% in [7]; 0% in experiment [9]; 20% in experiment [12]. Also, the Activity was 38.6% at Collagenase 3 [2]; 97.6% in experiment [4]; 101% in experiment [6]; 77.3% in experiment [8]; 106% at Neutrophil collagenase [10]; 106% in experiment [11]. Besides, the Activity in experiment [14] and in experiment [15] was 100% in each case. The inhibition entry in [13] is “inactive”.

Consider `O=C(CSc1nc2c(c(=O)[nH]1)C(Cc1ccccc1)CC2)c1ccccc1` (stereo not given), for which the inhibition at Collagenase 3 [1] was determined as 16%.

Take `Cc1oc(-c2cccc(Cl)c2)cc1CSc1nc2c(c(=O)[nH]1)CCC2`: the inhibition result at Collagenase 3 [1] was “inactive”.

`Oc1[nH]c(SCc2ccc(Cl)cc2)nc2nncc1-2`: on Collagenase 3 [1], the inhibition result was “inactive”.

For `Oc1nc(SCc2ccc(Cl)cc2)nc2ccccc12`, the inhibition entry on Collagenase 3 [1] was “inactive”.

On to `O=c1[nH]c(SCc2ccc(Cl)cc2)nc(O)c1Cc1ccccc1`, for which the inhibition result on Collagenase 3 [1] was “inactive”.

With `Oc1nc(SCc2ccc(Cl)cc2)nc2ccsc12`, the inhibition at Collagenase 3 [1] stood at 36.6%.

By Ki is commonly meant a dissociation constant, usually derived from enzyme kinetics or from competition with a known ligand. Usually IC50 stands for the concentration at which inhibition is half-maximal. Low readings indicate higher potency, high ones lower potency. On to `COC(=O)c1ccc(CSc2nc3c(c(=O)[nH]2)CCC3)cc1`, for which the Ki on Collagenase 3 [16] came out at 1.53 µM. Moreover, the inhibition worked out at 61% on Collagenase 3 [1]; 8% against Neutrophil collagenase [3]; 16% in [5]; 26% in experiment [7]; 0% in experiment [9]; 31% in [12]. Moreover, the Activity on Collagenase 3 [2] turned out to be 35.1%; in [4], 84.7%; in experiment [6], 96.4%; in experiment [8] it was 80.6%; at Neutrophil collagenase [10] it was 93.8%; in experiment [11], 102%. The values for the Activity in experiment [14] and in experiment [15] were 104% and 100%, respectively. For the same compound, the half-inhibitory concentration (IC50) against Neutrophil collagenase [17] and against Interstitial collagenase was > 40 µM throughout. Also, the inhibition result in experiment [13] is “inactive”.

On to `Nc1cc(O)nc(SCc2ccc(Cl)cc2)n1`, for which the inhibition at Collagenase 3 [1] worked out at 37%.

Regarding `O=S(=O)(Nc1cc(O)nc(SCc2ccc(Cl)cc2)n1)c1ccccc1`, the inhibition at Collagenase 3 [1] was 31.2%.

Regarding `O=c1[nH]c(SCc2coc(-c3cccc(Cl)c3)n2)nc2c1CCC2`, the inhibition entry on Collagenase 3 [1] was “inactive”.

On to `CS(=O)(=O)c1ccc(CSc2nc3c(c(=O)[nH]2)CCC3)cc1`, for which the inhibition on Collagenase 3 [1] was 46.7%.

With `O=c1[nH]c(SCCCc2ccccc2)nc2c1CCC2`, on Collagenase 3 [1], the inhibition amounted to 7.2%.

On to `CC(=O)Nc1c(O)nc(SCc2ccc(Cl)cc2)nc1O`, for which the inhibition result at Collagenase 3 [1] is “inactive”.

Turning to `Cc1nc(SCc2ccc(Br)cc2)nc(O)c1C`, the inhibition at Collagenase 3 [1] was 55.8%; on Neutrophil collagenase [3], 20%.

Turning to `O=C(CSc1nc2c(c(=O)[nH]1)CCC2)c1ccccc1`, the inhibition result on Collagenase 3 [1] is “inactive”.

Consider `O=c1[nH]c(SCc2ccc(Cl)cc2)nc2c1C(Cc1ccccc1)CC2` (stereo not given), for which the inhibition on Collagenase 3 [1] is 37.7%.

Consider `CCCc1cc(O)nc(SCc2ccc(Cl)cc2)n1`, for which the inhibition entry at Collagenase 3 [1] is “inactive”.

On to `O=c1[nH]c(SCCc2ccccc2)nc2c1CCC2`, for which the inhibition at Collagenase 3 [1] came out at 7.7%.

In the case of `Cc1ccc(CSc2nc3c(c(=O)[nH]2)CCC3)cc1`, the inhibition constant Ki on Collagenase 3 [16] turned out to be 0.824 µM. Also, the IC50 against Neutrophil collagenase [17] and against Interstitial collagenase was > 40 µM in each case.

Regarding `Cc1cccc(CSc2nc3c(c(=O)[nH]2)CCC3)c1`, the inhibition at Collagenase 3 [1] is 45.2%.

With `Cc1ccccc1S(=O)(=O)Nc1cc(=O)[nH]c(SCc2ccc(Cl)cc2)n1`, at Collagenase 3 [1], the inhibition amounted to 30.5%.

On to `Oc1nc(SCc2ccc(Cl)cc2)nc2c1CCC2`, for which the Ki on Collagenase 3 [16] is 3.8 µM. Further, the inhibition on Collagenase 3 [1] was determined as 49.1%; at Neutrophil collagenase [3] it was 17%; in [5] it was 10%; in [7], 25%; in experiment [9] it was 0%; in experiment [12], 22%. Moreover, the Activity stood at 44% on Collagenase 3 [2]; 83% in experiment [4]; 105% in experiment [6]; 91.6% in [8]; 81.7% at Neutrophil collagenase [10]; 92.7% in [11]. Besides, the Activity in experiment [14] is 107%; in [15], 96%. The 50% inhibitory concentration (IC50) against Neutrophil collagenase [17] and at Interstitial collagenase was > 40 µM throughout. Besides, the inhibition entry in experiment [13] is “inactive”.
